Assay results taken from ChEMBL document CHEMBL4346663, “N-Cinnamoylanthranilates as human TRPA1 modulators: Structure-activity relationships and channel binding sites” (Eur J Med Chem, 2019).
Blank lines part the entries; values can stand above or below the compound they belong to. Active and inactive are the calls of the source. No cut-off for these calls is given here.

Assays:
[1] = molecular target: T1, Transient receptor potential cation channel subfamily A member 1 (Homo sapiens, UniProt O75762); assay: Agonist activity at human TRPA1 expressed in HEK293 cells assessed as increase in calcium influx at 30 uM by Fluo-4-AM dye based fluorescence assay relative to calcimycin; type: cell-based
T1 sequence (O75762 whole entry): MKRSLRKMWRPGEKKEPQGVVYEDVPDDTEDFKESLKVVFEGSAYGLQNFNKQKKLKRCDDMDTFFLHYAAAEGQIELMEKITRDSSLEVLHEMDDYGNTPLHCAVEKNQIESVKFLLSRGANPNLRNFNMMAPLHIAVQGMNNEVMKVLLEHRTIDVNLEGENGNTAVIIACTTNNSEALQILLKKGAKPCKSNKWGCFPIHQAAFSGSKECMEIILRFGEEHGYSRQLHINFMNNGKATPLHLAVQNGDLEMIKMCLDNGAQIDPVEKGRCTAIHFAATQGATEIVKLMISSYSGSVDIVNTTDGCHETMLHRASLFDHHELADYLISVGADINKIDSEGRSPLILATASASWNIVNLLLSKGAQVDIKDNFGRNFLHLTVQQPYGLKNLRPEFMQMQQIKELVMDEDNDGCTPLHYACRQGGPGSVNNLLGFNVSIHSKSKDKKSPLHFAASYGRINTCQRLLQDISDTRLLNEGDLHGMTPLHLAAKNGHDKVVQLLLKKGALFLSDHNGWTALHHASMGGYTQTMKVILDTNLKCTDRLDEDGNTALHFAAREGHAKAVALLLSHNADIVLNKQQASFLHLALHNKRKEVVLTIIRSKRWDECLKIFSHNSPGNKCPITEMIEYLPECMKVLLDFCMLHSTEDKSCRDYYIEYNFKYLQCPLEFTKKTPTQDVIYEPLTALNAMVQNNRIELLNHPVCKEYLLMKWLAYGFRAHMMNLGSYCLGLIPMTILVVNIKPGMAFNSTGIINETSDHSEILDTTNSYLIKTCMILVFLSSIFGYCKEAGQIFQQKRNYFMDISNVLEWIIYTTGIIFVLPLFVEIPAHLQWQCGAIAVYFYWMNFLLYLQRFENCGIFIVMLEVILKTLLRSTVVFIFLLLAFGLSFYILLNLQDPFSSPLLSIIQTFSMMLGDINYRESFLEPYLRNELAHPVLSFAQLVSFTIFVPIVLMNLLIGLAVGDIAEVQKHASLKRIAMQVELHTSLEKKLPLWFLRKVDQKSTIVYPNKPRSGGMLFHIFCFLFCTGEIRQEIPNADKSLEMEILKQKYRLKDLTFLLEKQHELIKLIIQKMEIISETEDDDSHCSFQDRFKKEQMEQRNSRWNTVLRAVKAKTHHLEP
Method in brief: (§1)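 Stably transfected hTRPA1- or hTRPM8-HEK293 cells on poly-D-lysine plates for 48 h, loaded with Fluo-4AM (2 µM, 45 min, dark, room temperature), in isotonic HEPES buffer pH 7.4. FlexStation 240 s run: 20 s baseline, compound added, calcimycin added at 180 s. ΔRFU expressed as % calcimycin, DMSO-subtracted. Screening N = 3. Dose-response curves fitted for logEC50 (N = 3 in duplicate or triplicate).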

[2] = molecular target: T1, Transient receptor potential cation channel subfamily A member 1; assay: Antagonist activity at human TRPA1 expressed in HEK293 cells assessed as increase in calcium influx at 100 uM incubated for 10 mins prior to CA addition by Fluo-4-AM dye based fluorescence assay relative to CA; type: cell-based; set-up: scale not given: the % may be the effect or the level left
Method in brief: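 hTRPA1-HEK293 cells loaded with Fluo-4AM (2 µM). Compound pre-incubated 10 min, then cinnamaldehyde standard agonist added. FlexStation read, ex 485/em 538 nm. ΔRFU normalized to the CA response set at 100 % after DMSO vehicle subtraction. N = 3. logIC50 taken from dose-response fits.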

[3] = molecular target: T1, Transient receptor potential cation channel subfamily A member 1; assay: Agonist activity at human TRPA1 expressed in HEK293 cells assessed as increase in calcium influx by Fluo-4-AM dye based fluorescence assay; type: cell-based; method in brief: as §1
[4] = molecular target: T1, Transient receptor potential cation channel subfamily A member 1; assay: Antagonist activity at human TRPA1 expressed in HEK293 cells assessed as inhibition of CA-induced increase in calcium influx incubated for 10 mins prior to CA addition by Fluo-4-AM dye based fluorescence assayy; type: cell-based
[5] = molecular target: T2, Transient receptor potential cation channel subfamily M member 8 (Homo sapiens, UniProt Q7Z2W7); assay: Agonist activity at human TRPM8 expressed in HEK293 cells assessed as increase in calcium influx at 30 uM by Fluo-4-AM dye based fluorescence assay relative to calcimycin; type: cell-based; method in brief: as §1
Target sequence in this assay (Q7Z2W7 whole entry, looked up): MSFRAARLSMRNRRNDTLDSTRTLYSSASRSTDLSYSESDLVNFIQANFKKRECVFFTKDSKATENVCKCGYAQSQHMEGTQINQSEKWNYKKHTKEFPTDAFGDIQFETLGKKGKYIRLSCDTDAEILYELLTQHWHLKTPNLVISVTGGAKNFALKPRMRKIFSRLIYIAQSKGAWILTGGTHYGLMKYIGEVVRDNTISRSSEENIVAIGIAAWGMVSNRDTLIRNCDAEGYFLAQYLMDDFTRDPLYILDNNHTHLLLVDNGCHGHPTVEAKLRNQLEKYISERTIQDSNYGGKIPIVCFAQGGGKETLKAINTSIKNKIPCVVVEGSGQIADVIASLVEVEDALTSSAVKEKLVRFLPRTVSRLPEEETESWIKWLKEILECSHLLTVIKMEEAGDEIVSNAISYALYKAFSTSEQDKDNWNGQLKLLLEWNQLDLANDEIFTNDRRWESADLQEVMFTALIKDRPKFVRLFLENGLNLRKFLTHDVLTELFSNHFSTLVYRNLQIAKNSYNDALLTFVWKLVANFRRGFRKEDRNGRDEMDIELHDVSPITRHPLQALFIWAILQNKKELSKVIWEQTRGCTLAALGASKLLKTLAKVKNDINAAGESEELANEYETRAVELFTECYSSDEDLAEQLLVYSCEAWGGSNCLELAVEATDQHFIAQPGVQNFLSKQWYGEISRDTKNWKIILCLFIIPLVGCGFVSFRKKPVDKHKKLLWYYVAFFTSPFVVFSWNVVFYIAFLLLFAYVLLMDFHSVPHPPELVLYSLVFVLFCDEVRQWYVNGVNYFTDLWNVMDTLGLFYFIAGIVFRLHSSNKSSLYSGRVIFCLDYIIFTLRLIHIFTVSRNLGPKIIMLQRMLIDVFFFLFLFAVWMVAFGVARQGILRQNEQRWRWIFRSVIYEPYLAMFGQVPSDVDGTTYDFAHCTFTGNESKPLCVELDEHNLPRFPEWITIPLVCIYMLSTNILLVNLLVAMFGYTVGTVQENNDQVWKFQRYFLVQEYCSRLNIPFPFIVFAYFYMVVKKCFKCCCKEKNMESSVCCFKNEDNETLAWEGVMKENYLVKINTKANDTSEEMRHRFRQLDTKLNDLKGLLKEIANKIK

[6] = molecular target: T2, Transient receptor potential cation channel subfamily M member 8; assay: Antagonist activity at human TRPM8 expressed in HEK293 cells assessed as increase in calcium influx at 100 uM incubated for 10 mins prior to WS5 challenge by Fluo-4-AM dye based fluorescence assay relative to WS5; type: cell-based; set-up: scale not given: the % may be the effect or the level left
Method in brief: (§2)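 hTRPM8-HEK293 cells loaded with Fluo-4AM (2 µM, 45 min). Test compound pre-incubated 10 min before WS5 standard agonist. FlexStation fluorescence at 485/538 nm. ΔRFU given as % of WS5 response after DMSO vehicle subtraction. N = 3. IC50 from dose-response curves.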
Target sequence in this assay (Q7Z2W7 whole entry, looked up): as above

[7] = molecular target: T2, Transient receptor potential cation channel subfamily M member 8; assay: Antagonist activity at human TRPM8 expressed in HEK293 cells assessed as inhibition in WS5-induced increase in calcium influx incubated for 10 mins prior to WS5 challenge by Fluo-4-AM dye based fluorescence assay; type: cell-based; method in brief: as §2
Target sequence in this assay (Q7Z2W7 whole entry): as the sequence (Q7Z2W7 whole entry, looked up) above

[8] = Dissociation constant, pKa of the compound at pH 7.4; type: physicochemical
[9] = molecular target: T2, Transient receptor potential cation channel subfamily M member 8; assay: Agonist activity at human TRPM8 expressed in HEK293 cells assessed as increase in calcium influx at 100 uM by Fluo-4-AM dye based fluorescence assay relative to calcimycin; type: cell-based; method in brief: as §1
Target sequence in this assay (Q7Z2W7 whole entry, looked up): as above

[10] = molecular target: T1, Transient receptor potential cation channel subfamily A member 1; assay: Modulating activity at human TRPA1 expressed in HEK293 cells assessed as desensitization of CA-induced increase in Ca2+ influx at 10 uM measured within 10 mins by Fluo-4-AM dye based fluorescence assay; type: cell-based
Method in brief: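 hTRPA1-HEK293 cells with Fluo-4AM. Real-time fluorescence recorded for 10 min after compound addition (10 µM), followed by challenge with cinnamaldehyde (30 µM) to assess desensitization of the agonist response.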

[11] = molecular target: T1, Transient receptor potential cation channel subfamily A member 1; assay: Reversible desensitizing activity at human TRPA1 expressed in HEK293 cells assessed as CA-induced increase in Ca2+ influx upto 10 uM pretreated with compound followed by drug wash-out and CA challenge by Fluo-4-AM dye based fluorescence assay; type: cell-based
Method in brief: (§3)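 hTRPA1-HEK293 cells loaded with Fluo-4AM were pre-incubated with compound, then washed and resuspended in fresh assay buffer. The response to cinnamaldehyde (30 µM) was then measured by FlexStation calcium fluorescence.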

[12] = molecular target: T1, Transient receptor potential cation channel subfamily A member 1; assay: Irreversible desensitizing activity at human TRPA1 expressed in HEK293 cells assessed as CA-induced increase in Ca2+ influx at >30 uM pretreated with compound followed by drug wash-out and CA challenge by Fluo-4-AM dye based fluorescence assay; type: cell-based; method in brief: as §3
[13] = molecular target: T1, Transient receptor potential cation channel subfamily A member 1; assay: Agonist activity at human TRPA1 in WI38 cells assessed as increase in calcium influx by Fluo-4-AM dye based fluorescence assay; type: cell-based
[14] = tested on: Transient receptor potential cation channel subfamily A member 1 (Homo sapiens), O75762 [F909A]; assay: Agonist activity at human TRPA1 Phe909Ala mutant expressed in HEK293 cells assessed as Ca2+ influx at 30 uM by fluorescence assay; type: cell-based
Transient receptor potential cation channel subfamily A member 1 (Homo sapiens), O75762 [F909A], sequence (O75762 whole entry F909A): as the sequence (O75762 whole entry) above, with F909A counted along it
Method in brief: (§4)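 HEK293 cells stably expressing hTRPA1 point mutants (C621A, F909A or F944A), single-cell cloned under G418 selection. Cells plated on poly-D-lysine for 48 h, loaded with Fluo-4AM 2 µM for 45 min at room temperature. FlexStation read (ex 485/em 538 nm): 20 s baseline, compound added, calcimycin added at 180 s. Response expressed as % calcimycin from ΔRFU, vehicle-subtracted, and compared with wild-type hTRPA1 cells.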

[15] = tested on: Transient receptor potential cation channel subfamily A member 1 (Homo sapiens), O75762 [F909A]; assay: Antagonist activity at human TRPA1 Phe909Ala mutant expressed in HEK293 cells assessed as Ca2+ influx at 100 uM by fluorescence assay; type: cell-based
Method in brief: (§5)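 hTRPA1 F909A or F944A mutant HEK293 stable clones, loaded with Fluo-4AM (2 µM, 45 min, room temperature). Compound pre-incubated 10 min before the standard agonist was added. FlexStation fluorescence (485/538 nm). ΔRFU normalized to the standard agonist response set at 100 %, after DMSO vehicle subtraction.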

[16] = molecular target: Transient receptor potential cation channel subfamily A member 1 (Mus musculus, UniProt Q8BLA8); assay: Agonist activity at mouse TRPA1 expressed in CHO cells assessed as increase in calcium influx by patch clamp electrophysiology method; type: cell-based
Transient receptor potential cation channel subfamily A member 1 (Mus musculus, UniProt Q8BLA8), sequence (Q8BLA8 whole entry): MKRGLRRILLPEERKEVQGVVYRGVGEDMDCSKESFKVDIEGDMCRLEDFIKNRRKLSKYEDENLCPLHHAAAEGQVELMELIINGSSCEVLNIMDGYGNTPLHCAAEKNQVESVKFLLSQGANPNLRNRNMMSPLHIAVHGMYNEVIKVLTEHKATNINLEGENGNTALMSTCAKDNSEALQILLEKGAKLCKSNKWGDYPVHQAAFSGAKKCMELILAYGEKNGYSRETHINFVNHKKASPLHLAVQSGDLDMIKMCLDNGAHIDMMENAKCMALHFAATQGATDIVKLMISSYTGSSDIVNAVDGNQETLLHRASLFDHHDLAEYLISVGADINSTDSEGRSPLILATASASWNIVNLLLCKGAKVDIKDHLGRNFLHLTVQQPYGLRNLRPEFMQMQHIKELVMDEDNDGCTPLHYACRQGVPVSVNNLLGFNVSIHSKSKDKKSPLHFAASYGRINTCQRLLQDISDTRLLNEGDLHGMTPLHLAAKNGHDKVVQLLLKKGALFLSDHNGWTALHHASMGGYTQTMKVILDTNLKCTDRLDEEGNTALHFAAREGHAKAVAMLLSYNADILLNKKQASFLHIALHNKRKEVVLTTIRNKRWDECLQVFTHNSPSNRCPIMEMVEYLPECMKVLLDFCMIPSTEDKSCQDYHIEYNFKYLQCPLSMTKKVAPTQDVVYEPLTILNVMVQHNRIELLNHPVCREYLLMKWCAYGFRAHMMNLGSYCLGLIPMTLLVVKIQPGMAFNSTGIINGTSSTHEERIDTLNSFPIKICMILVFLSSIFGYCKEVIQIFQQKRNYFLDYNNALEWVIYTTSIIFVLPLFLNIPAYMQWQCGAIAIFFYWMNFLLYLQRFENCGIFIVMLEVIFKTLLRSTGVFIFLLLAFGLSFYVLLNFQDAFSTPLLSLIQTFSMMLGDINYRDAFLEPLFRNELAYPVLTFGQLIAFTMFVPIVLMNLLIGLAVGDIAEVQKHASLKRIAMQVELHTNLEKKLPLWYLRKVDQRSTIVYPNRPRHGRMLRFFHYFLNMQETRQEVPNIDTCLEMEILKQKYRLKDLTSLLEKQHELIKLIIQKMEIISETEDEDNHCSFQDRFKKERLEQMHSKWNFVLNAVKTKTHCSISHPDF

[17] = tested on: Transient receptor potential cation channel subfamily A member 1 (Homo sapiens), O75762 [C621A]; assay: Agonist activity at human TRPA1 […] mutant expressed in HEK293 cells assessed as Ca2+ influx at 100 uM by fluorescence assay; type: cell-based
Transient receptor potential cation channel subfamily A member 1 (Homo sapiens), O75762 [C621A], sequence (O75762 whole entry C621A): as the sequence (O75762 whole entry) above, with C621A counted along it

[18] = tested on: Transient receptor potential cation channel subfamily A member 1 (Homo sapiens), O75762 [F909A]; assay: Agonist activity at human TRPA1 Phe909Ala mutant expressed in HEK293 cells assessed as Ca2+ influx at 100 uM by fluorescence assay; type: cell-based
Method in brief: (§6)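 HEK293 cells stably expressing hTRPA1 point mutants, made by FuGENE 6 transfection, G418 (0.5 mg ml-1) selection and single-cell cloning, grown in DMEM with 25 mM HEPES, 10% FBS and geneticin. Ca2+ influx was read by Fluo dye fluorescence at room temperature, with calcimycin added at the end. Response was ΔRFU as % of calcimycin, with the DMSO vehicle subtracted.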

[19] = tested on: Transient receptor potential cation channel subfamily A member 1 (Homo sapiens), O75762 [F944A]; assay: Agonist activity at human TRPA1 Phe944Ala mutant expressed in HEK293 cells assessed as Ca2+ influx at 100 uM by fluorescence assay; type: cell-based; method in brief: as §6
Transient receptor potential cation channel subfamily A member 1 (Homo sapiens), O75762 [F944A], sequence (O75762 whole entry F944A): as the sequence (O75762 whole entry) above, with F944A counted along it

[20] = molecular target: T1, Transient receptor potential cation channel subfamily A member 1; assay: Antagonist activity at human TRPA1 expressed in HEK293 cells assessed as increase in calcium influx at 3 uM incubated for 10 mins prior to CA challenge by Fluo-4-AM dye based fluorescence assay […]; type: cell-based
[21] = molecular target: T2, Transient receptor potential cation channel subfamily M member 8; assay: Agonist activity at human TRPM8 expressed in HEK293 cells assessed as increase in calcium influx at 3 uM by Fluo-4-AM dye based fluorescence assay relative to calcimycin; type: cell-based; method in brief: as §1
Target sequence in this assay (Q7Z2W7 whole entry, looked up): as the sequence (Q7Z2W7 whole entry, looked up) above

[22] = molecular target: T2, Transient receptor potential cation channel subfamily M member 8; assay: Antagonist activity at human TRPM8 expressed in HEK293 cells assessed as increase in calcium influx at 30 uM incubated for 10 mins prior to WS5 challenge by Fluo-4-AM dye based fluorescence assay relative to WS5; type: cell-based; set-up: scale not given: the % may be the effect or the level left; method in brief: as §2
Target sequence in this assay (Q7Z2W7 whole entry, looked up): as above

[23] = tested on: Transient receptor potential cation channel subfamily A member 1 (Homo sapiens), O75762 [F944A]; assay: Agonist activity at human TRPA1 Phe944Ala mutant expressed in HEK293 cells assessed as Ca2+ influx at 30 uM by fluorescence assay; type: cell-based; method in brief: as §4
[24] = molecular target: T1, Transient receptor potential cation channel subfamily A member 1; assay: Reversible desensitizing activity at human TRPA1 expressed in HEK293 cells assessed as CA-induced increase in Ca2+ influx up to 30 uM pretreated with compound followed by drug wash-out and CA challenge by Fluo-4-AM dye based fluorescence assay; type: cell-based; method in brief: as §3
[25] = tested on: Transient receptor potential cation channel subfamily A member 1 (Homo sapiens), O75762 [F944A]; assay: Antagonist activity at human TRPA1 Phe944Ala mutant expressed in HEK293 cells assessed as Ca2+ influx at 100 uM by fluorescence assay; type: cell-based; method in brief: as §5

SMILES: CC(C)c1ccc(NC(=O)Cn2cnc3c2c(=O)n(C)c(=O)n3C)cc1
- IC50 [4]: 18 µM
- Activity [15]: Active

SMILES: CC1CCC(C(C)C)C(O)C1 (stereo not given) [MENTHOL]
- EC50 ([3]; read-out: EC50): 30 µM
- EC50 [16]: 95 µM
- Activity [17]: inactive
- Activity [18]: inactive
- Activity [19]: inactive

SMILES: O=C(/C=C/c1ccccc1Cl)Nc1ccccc1C(=O)O
- Activity [1]: 44%
- Activity [2]: 5%
- EC50 ([3]; read-out: EC50): 42 µM
- IC50 [4]: 11 µM
- Activity [5]: inactive
- Activity [6]: 25%
- IC50 [7]: 21 µM
- pKa [8]: 3.4
- Activity [9]: inactive
- Activity [10]: Active
- Activity [24]: Active
- Activity [12]: Active

Now from value to compound, other results behind:

- Activity [1]: 60%
- Activity [2]: 6%
- EC50 ([3]; read-out: EC50): 12 µM
- IC50 [4]: 9 µM
- Activity [5]: inactive
- Activity [6]: 35%
- IC50 [7]: 59 µM
- pKa [8]: 3.4
- Activity [9]: inactive
SMILES: O=C(/C=C/c1ccc(Br)cc1)Nc1ccccc1C(=O)O
- Activity [10]: Active
- Activity [11]: Active
- Activity [12]: Active

- EC50 ([3]; read-out: EC50): 56 µM
- EC50 ([3]; read-out: pEC50 (converted)): 63.1 µM
- EC50 [13]: 210 µM
- Activity [14]: Active
SMILES: O=C(O)Cc1ccccc1Nc1c(Cl)cccc1Cl [DICLOFENAC]

- Activity [1]: 45%
- Activity [20]: inactive
- Activity [21]: inactive
- Activity [22]: 12%
- pKa [8]: 11.9
- Activity [14]: Active
- Activity [23]: inactive
SMILES: COC(=O)c1ccccc1NC(=O)CCOc1ccccc1

- IC50 [4]: 10 µM
- Activity [15]: inactive
- Activity [25]: inactive
SMILES: O=C(NCc1ccc(Cl)cc1)[C@@H]1CCCN1S(=O)(=O)c1ccc(F)cc1
